Many of the other results were omitted from the sample, so hits are more common in it than they were.
DTT redox prof – compounds producing H2O2 with reducing agent – biochemical, NIH compound library profiling, artefact control for MLSCN library redox annotation, primary screen; DTT-dependent redox cycling H2O2, phenol red/HRP absorbance; 100% = 100 µM peroxide control, 0% = buffer; activation, % at 10 µM; actives 0.03% (n = 200,000);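 active = activation of at least 50% relative to the plate's high and low controls in the primary single-dose screen; inactive = activation below 50%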;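 also: compound incubated with DTT at 0.8 mM final as the reducing agent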
T cruzi repl – inhibitors of intracellular T. cruzi growth, primary screen, luminescence, NIH3T3 host cells; AID 1885, 2009; inhibition, % (concentration not given with the values); actives 1.4% (n = 300,000); T. cruzi beta-gal in NIH3T3, 90 h;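 active = mean inhibition across valid replicates above about 55%, limit read from the data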;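 also: signal also drops with host cell toxicity which is not excluded here; higher percent means less beta-gal luminescence so fewer parasites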
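assay system = mouse NIH/3T3 fibroblasts infected with β-gal-expressing T. cruzi Tulahuen C4 | input = 5,000 NIH/3T3 host cells per well | buffer or medium = DMEM plus 2% FBS | timing = 3 h host attachment, then at least 90 h co-culture | measured by = GalScreen luminescence, 60 min | evaluation = luminescence reflecting intracellular parasite burden, expressed as percent inhibition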
MPTP block – mitochondrial permeability transition pore inhibitors, primary screen, biochemical, isolated mouse mitochondria, absorbance; Ca2+ swelling absorbance, 30 min; inhibition, % at 10 µM; actives 1.4% (n = 360,000);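 active = inhibition of 50% or more, scaled per plate between neutral and stimulator controls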
Lipid droplet – inhibitors of hepatocyte lipid droplet formation, primary screen, imaging, high-throughput imaging, BODIPY stain; AML12 mouse hepatocytes, oleate lipid droplets; actives 0.4% (n = 240,000); inhibition, % at 6.5 µM; AID 1656, 2009;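 active = lipid droplet intensity inhibited by at least 50%, with more than 500 cells counted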
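Material – AML12 mouse liver cells · Also added – oleate loading, 100 µM · Compound dosing – 6.5 µM single-point dosing · Times – overnight treatment with compound plus oleate · Measured by – fluorescence imaging, 20x objective, two fields per well · Read-out – percent inhibition of filter-corrected integrated lipid droplet intensity per well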
L major viab – Leishmania major promastigote growth inhibition, primary screen; Leishmania major promastigotes, resazurin fluorescence viability; inhibition, % at 10 µM; actives 9% (n = 200,000); AID 1063, 2008; in the data active = inhibition above about 50%;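 also: promastigotes grown with compound for 44 hours at 28 °C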
A number is an active result; - = inactive; ? = inconclusive; . = no result given.

SMILES | DTT redox prof | T cruzi repl | MPTP block | Lipid droplet | L major viab
CC(C)C[C@H]1CNC(=S)N1C[C@H]1CCCN1C[C@H](Cc1ccccc1)N1C[C@H](CC(C)C)N(CCc2ccccc2)C1=S | . | . | - | . | .
C[C@@H]1CC2OC(=O)[C@@]3(C)C(=O)CC[C@@](C)(C23)[C@@]1(O)CCc1ccoc1 (some centres undefined) | . | - | - | - | .
CCn1c(C)c(C(=O)O)c2cc(OC)c3ccccc3c21 | . | - | - | - | .
Cc1cc(C)cc(NC(=O)CCN2CC(C)OC(C)C2)c1 (centres undefined) | - | - | - | . | 80
CCOc1ccccc1NC(=O)CCC(=O)Nc1ccc2nc(N3CCN(C)CC3)cc(C)c2c1 | - | - | - | . | 74
CCCCCCCCN1C(=O)[C@H](CC(=O)NCCCOCCCC)C[C@@]2(C(=O)OC)CCCCC=C12 | . | . | - | . | .
CCCCCCN(C(=O)CCCCCN1C(=O)NC(c2ccccc2)C(C(=O)OCc2ccccc2)=C1C)C(C(=O)NCCCC)c1ccc(OCC(=O)OC)c(C(=O)OC)c1 (centres undefined) | . | . | . | 52 | .
COc1ccc(C(=O)NCCCN(C)CCCNC(=O)c2ccc(OC)cc2)cc1 | . | - | - | - | .
CCOc1ccc2ccccc2c1C(=O)N1CCN(c2ccccc2)CC1 | - | - | - | - | 82.8
CC(=O)Nc1ccc(Nc2ncnc3c2cnn3-c2ccc(C)cc2C)cc1 | - | - | - | - | 68
CSC1=NCCN1CCOc1ccccc1 | - | - | - | - | -
CCOc1ccccc1C(=O)N1CCN(c2cccc(Cl)c2)CC1 | - | - | - | ? | -
Cc1cc(C(=O)CCl)c(C)n1CCc1ccc(Cl)cc1 | - | 62 | - | - | 101
OC(COCc1ccccc1)CN1CCCC1 (centres undefined) | - | ? | - | . | -
CCOC(=O)/C=C/C(=O)OCC(=O)NCc1ccccc1 | - | - | - | - | 55
Cc1ccc(Cl)c(OCCCCN(C)Cc2ccccc2)c1 | - | - | - | . | 91
COc1ccc(OC)c(C(=O)CSc2nnc(Cc3cccs3)n2CCc2ccccc2)c1 | - | - | - | . | 97
O=S(=O)(c1ccc(-c2csc(=Nc3ccccc3)n2CCCN2CCOCC2)cc1)N1CCOCC1 | - | - | - | . | 94
CC1CCCN(Cc2cccc(Oc3ccccc3)c2)C1 (centres undefined) | - | - | - | . | 100
Cc1cc([N+](=O)[O-])nn1CC(=O)NC(C)c1ccccc1 (centres undefined) | . | ? | - | - | .
CCOc1ccc2[nH]c3c(NCCN(C)C)ncnc3c2c1 | . | - | - | - | .
O=C1N=C2N(CCN3CCCCC3)c3ccccc3N2/C1=C\c1ccc([N+](=O)[O-])o1 | - | . | . | - | 100
Cc1ccc(C(=O)NCCCNC(=O)COc2ccc(C)c(C)c2)cn1 | . | - | - | - | .
COC(=O)c1ccc(Oc2c(C)oc3c(CN4CCN(C)CC4)c(O)ccc3c2=O)cc1 | - | - | - | . | 100
CCOc1cc(NC(=S)Nc2ccccc2)c(OCC)cc1NC(=O)c1ccccc1 | - | - | - | . | 88
SMILES | DTT redox prof | T cruzi repl | MPTP block | Lipid droplet | L major viab
CCC(C)(C)n1nnnc1CN(Cc1cccs1)Cc1cc2cc(OC)ccc2[nH]c1=O | . | - | - | . | .
O=C(/C=C/c1cccc([N+](=O)[O-])c1)NCCSCc1c(Cl)cccc1Cl | - | - | - | - | -
Cc1cc(S(=O)(=O)c2ccc([N+](=O)[O-])cn2)ccc1Br | . | - | - | . | .
CN(C)S(=O)(=O)c1ccc(C(=O)Nc2cc(S(=O)(=O)Nc3ccccc3Cl)ccc2N2CCCCC2)cc1 | - | - | - | - | -
COc1cccc(-c2nc(N3CCN(C)CC3)c3ccccc3n2)c1O | . | 55 | - | - | .
Cc1ccc(-c2cc(C(=O)N/N=C/c3c(C)nn(-c4ccccc4)c3C)n[nH]2)s1 | - | - | - | ? | 58
CCOc1ccc(N(CC(=O)NCc2ccccc2)C(=O)Cn2nnc(-c3ccc(C)o3)n2)cc1 | . | - | - | - | .
CC(Oc1cccc(Cl)c1)C(=O)Nc1ccc([N+](=O)[O-])cn1 (centres undefined) | - | - | - | - | 61
Cc1ccc(SCCN2CCN(C)CC2)cc1 | . | 64.5 | - | - | .
Cn1nc(CC(=O)NCc2ccc(C(F)(F)F)cc2)c2ccccc2c1=O | - | - | - | - | -
O=[N+]([O-])c1nn(-c2ccc3c(c2)OCCO3)n(O)c1=NC1CCCCCC1 | - | 59 | - | - | 87
Cc1ccc(CNC(=O)CNC(=S)N(Cc2ccccc2)Cc2cccnc2)cc1 | - | - | - | - | 97
CC(C)N1C/C(=C/c2ccsc2)C(=O)/C(=C/c2ccsc2)C1 | - | - | - | - | 100
COP(=O)(OC)C(Nc1ccc(C)cc1)c1ccc(Br)cc1 (centres undefined) | . | . | - | . | .
C[C@@H](NC(=O)c1nc[nH]c1C(=O)N(C)Cc1ccccc1)c1ccccc1 | . | . | - | . | .
COc1cc(Cl)c(S(=O)(=O)NCCCN2CCOCC2)cc1Cl | - | - | - | - | 93.1
CC(=O)Nc1ccc(S(=O)(=O)c2c(N)n(CCN3CCOCC3)c3nc4ccccc4nc23)cc1 | - | - | - | . | -
CCOc1cc(Cl)c(CNCCCN2CCOCC2)cc1OC | . | - | - | - | .
CCN(CC)P(=O)(Nc1ccccc1Br)c1ccc(N(C)C)cc1NC(=O)c1ccco1 (centres undefined) | - | 57 | - | - | 73
Cc1cccc(Nc2nnc(SCC(=O)NCc3cccs3)s2)c1C | - | - | - | - | 58
CN(Cc1ccccc1)C(=O)CN(c1ccc(F)cc1)S(=O)(=O)c1ccc2c(c1)OCCO2 | - | - | - | - | 95
CN(C)CCCNc1cc(C(C)(C)C)nc2c(-c3ccc(Cl)cc3)cnn12 | . | - | - | - | .
COc1ccc(C(=O)/C=C/c2cc(OC)c(O)c(OC)c2)c(F)c1 | - | - | - | - | 89.8
CCCCN1C(=O)C(CC(=O)NCC2CCCCC2)CC(C(=O)N2CCOCC2)=C1C (centres undefined) | . | . | - | . | .
CSCCC(NS(=O)(=O)/C=C/c1ccccc1)C(=O)NCCc1ccc(S(N)(=O)=O)cc1 (centres undefined) | . | - | - | - | .
SMILES | DTT redox prof | T cruzi repl | MPTP block | Lipid droplet | L major viab
O=C(CSc1n[nH]c(=O)[nH]c1=O)N/N=C/c1ccccc1 | - | - | - | - | 56
COc1cccc(CN2CC(C(=O)NCCc3cn4cccnc4n3)CCC2=O)c1 (centres undefined) | . | . | - | . | .
COc1ccc(C(CNC(=O)C(C)(C)Oc2ccc(Cl)cc2)N2CCOCC2)cc1 (centres undefined) | . | . | - | . | .
C/C(=C\C(=O)OCC(=O)NCc1ccccc1)C(=O)OCC(=O)NCc1ccccc1 | - | - | - | - | -
Fc1cccc(CCN2CCNC[C@@H]2Cc2ccccc2)c1 | . | - | - | . | .
CC(NC(=O)CNC(=S)N(Cc1ccccc1)Cc1cccnc1)c1ccccc1 (centres undefined) | - | 55 | - | - | 65
NS(=O)(=O)c1ccc(NC(=O)/C=C/c2ccccc2[N+](=O)[O-])cc1 | - | - | - | - | 69
